Results on nine compounds are retold here after ChEMBL document CHEMBL1158804, “Lupane triterpenoids from Maytenus species” (J Nat Prod, 2005).

Active and inactive are the calls of the source. The calls are words filed in the database; no cut-off is given here.

Assay [1] relates to Proteus mirabilis. The assay is described as follows: Antibacterial activity against Proteus mirabilis CECT170 up to 40 ug/mL by broth microdilution method. It is filed as functional, organism-based. A digest of the protocol:
(§1)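 Compounds are dissolved in DMSO. The minimal inhibitory concentration is estimated by broth microdilution.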

In assay [2] the test system is Vero. The assay is described as follows: Cytotoxicity against african green monkey Vero cells after 48 hrs by MTT assay. It is filed as cell-based. Particulars: Chlorocebus sabaeus. In a few lines:
(§2)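 Monolayers are cultured in DMEM with 5% fetal calf serum and 1% penicillin-streptomycin at 37 °C, 5% CO2 and 90% humidity. Exponentially growing cells (2 × 10^4 cells/well) are exposed to a range of compound concentrations for 48 h at 37 °C. Viability is read by colorimetric MTT reduction.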

For assay [3], the system named is Enterococcus faecalis. The assay is described as follows: Antibacterial activity against Enterococcus faecalis CECT 795 up to 40 ug/mL by broth microdilution method. It is filed as functional, organism-based. In a few lines:
as §1

Assay [4] concerns HeLa. The assay can be described thus: Cytotoxicity against human HeLa cells after 48 hrs by MTT assay. The assay is classed as functional, cell-based. A digest of the protocol:
as §2

Assay [5] concerns Pseudomonas aeruginosa. The assay can be described thus: Antibacterial activity against Pseudomonas aeruginosa AK 958 up to 40 ug/mL by broth microdilution method. It is filed as functional, organism-based. A digest of the protocol: as §1
Assay [6] relates to Bacillus cereus. The assay can be described thus: Antibacterial activity against Bacillus cereus CECT 496 up to 40 ug/mL by broth microdilution method. The assay is classed as functional, organism-based. A digest of the protocol:
as §1

The test system of assay [7] is Bacillus subtilis. The assay is described as follows: Antibacterial activity against Bacillus subtilis CECT 39 up to 40 ug/mL by broth microdilution method. It is filed as functional, organism-based. A digest of the protocol:
as §1

The subject of assay [8] is Staphylococcus epidermidis. The assay is described as follows: Antibacterial activity against Staphylococcus epidermidis CECT 232 up to 40 ug/mL by broth microdilution method. It is filed as functional, organism-based. A digest of the protocol:
as §1

Assay [9] has as its system HEp-2. The assay can be described thus: Cytotoxicity against human Hep2 cells after 48 hrs by MTT assay. The assay is classed as functional, cell-based. The following applies: HEp-2, 48 h. A digest of the protocol: as §2
Assay [10] deals with Escherichia coli. The assay can be described thus: Antibacterial activity against Escherichia coli CECT 99 up to 40 ug/mL by broth microdilution method. It is filed as functional, organism-based. In a few lines: as §1
Assay [11] deals with Mycolicibacterium smegmatis. The assay can be described thus: Antibacterial activity against Mycobacterium smegmatis CECT 3032 up to 40 ug/mL by broth microdilution method. It is filed as functional, organism-based. In a few lines:
as §1

For assay [12], the system named is Staphylococcus saprophyticus. The assay is described as follows: Antibacterial activity against Staphylococcus saprophyticus CECT 235 up to 40 ug/mL by broth microdilution method. The assay is classed as functional, organism-based. A digest of the protocol:
as §1

Assay [13] concerns Salmonella. The assay can be described thus: Antibacterial activity against Salmonella sp. CECT 456 up to 40 ug/mL by broth microdilution method. The assay is classed as functional, organism-based. In a few lines:
as §1

In assay [14] the test system is Priestia megaterium. The assay is described as follows: Antibacterial activity against Bacillus megaterium CECT 44 up to 40 ug/mL by broth microdilution method. The assay is classed as functional, organism-based. In a few lines:
as §1

For assay [15], the system named is Candida albicans. The assay can be described thus: Antifungal activity against Candida albicans UBC1 up to 40 ug/mL by broth microdilution method. It is filed as functional, organism-based. In a few lines:
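The yeast is grown on Sabouraud agar at 37 °C. Compounds are dissolved in DMSO, and the minimal inhibitory concentration is estimated by broth microdilution.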

For assay [16], the system named is Bacillus pumilus. The assay is described as follows: Antibacterial activity against Bacillus pumilus CECT 29 up to 40 ug/mL by broth microdilution method. The assay is classed as functional, organism-based. A digest of the protocol:
as §1

The test system of assay [17] is Staphylococcus aureus. The assay is described as follows: Antibacterial activity against Staphylococcus aureus ATCC 6538 up to 40 ug/mL by broth microdilution method. It is filed as functional, organism-based. In a few lines:
as §1

Turning to `C=C(C)[C@@H]1CC[C@]2(C)CC[C@]3(C)[C@@H](CC[C@@H]4[C@@]5(C)[C@H](O)CC(=O)C(C)(C)[C@@H]5CC[C@]43C)[C@@H]12` [GLOCHIDONOL], the outcome in [1], in assay [3], in assay [5], in [6], in assay [7] and in [8] was inactive. The result in assay [10], in assay [11], in assay [12], in assay [13], in assay [14] and in assay [15] was inactive. Also, the result in assay [16] and in assay [17] was inactive. For the same compound, the IC50 in assay [2], in assay [4] and in [9] was below 10 µg/mL in each case.

`C=C(C)[C@@H]1CC[C@]2(CO)CC[C@]3(C)[C@H](CC[C@@H]4[C@@]5(C)CCC(=O)C(C)(C)[C@@H]5CC[C@]43C)[C@@H]12` [BETULONE]: the outcome in assay [1], in [3], in assay [5], in assay [6], in assay [7] and in [8] was inactive. Besides, the result in [10], in assay [11], in assay [12], in [13], in assay [14] and in [15] was inactive. Besides, the result in [16] and in assay [17] was inactive. For the same compound, the IC50 in assay [2], in [4] and in [9] was above 10 µg/mL each time.

On to `C=C(C)[C@@H]1CC[C@]2(C)CC[C@]3(C)[C@@H](CC[C@@H]4[C@@]5(C)[C@@H](O)C[C@H](O)C(C)(C)[C@@H]5CC[C@]43C)[C@@H]12` [GLOCHIDIOL], for which the outcome in [1], in assay [3], in assay [5], in assay [6], in [7] and in assay [8] was inactive. The result in assay [10], in assay [11], in assay [12], in assay [13], in assay [14] and in [15] was inactive. For the same compound, the outcome in assay [16] and in assay [17] was inactive. In addition, the IC50 in [2], in assay [4] and in assay [9] was above 10 µg/mL each time.

For the compound `C=C(C)[C@@H]1CC[C@]2(C)CC[C@]3(C)[C@@H](C[C@@H](O)[C@@H]4[C@@]5(C)CCC(=O)C(C)(C)[C@@H]5CC[C@]43C)[C@@H]12` [RIGIDENOL], the result in assay [1], in [3], in assay [5], in assay [6], in [7] and in assay [8] was inactive. Moreover, the result in [10], in assay [11], in assay [12], in assay [13], in [14] and in assay [15] was inactive. Further, the outcome in [16] and in assay [17] was inactive. In addition, the IC50 in [2], in [4] and in assay [9] was above 10 µg/mL throughout.

As to `C=C(C)[C@@H]1CC[C@]2(C)CC[C@]3(C)[C@H](CC[C@@H]4[C@@]5(C)CCC(=O)C(C)(C)[C@@H]5CC[C@]43C)[C@@H]12` [LUPENONE], the outcome in [1], in assay [3], in [5], in [6], in assay [7] and in assay [8] was inactive. Besides, the outcome in assay [10], in [11], in [12], in assay [13], in assay [14] and in assay [15] was inactive. For the same compound, the outcome in assay [16] and in assay [17] was inactive. The half-inhibitory concentration (IC50) in [2], in assay [4] and in assay [9] was above 10 µg/mL throughout.

With `C=C(C)[C@@H]1CC[C@]2(CO)CC[C@]3(C)[C@H](CC[C@@H]4[C@@]5(C)CC[C@@H](O)C(C)(C)[C@@H]5CC[C@]43C)[C@@H]12` [3-EPI-BETULIN], the result in [1], in [3], in assay [5], in assay [6], in [7] and in assay [8] was inactive. Moreover, the result in assay [10], in assay [11], in assay [12], in [13], in assay [14] and in assay [15] was inactive. Further, the result in assay [16] and in assay [17] was inactive. The IC50 in assay [2], in assay [4] and in [9] was above 10 µg/mL throughout.

As to `C=C(C)[C@@H]1CC[C@]2(CO)CC[C@]3(C)[C@H](CC[C@@H]4[C@@]5(C)CC[C@H](O)C(C)(C)[C@@H]5[C@H](O)C[C@]43C)[C@@H]12`, the result in assay [1], in assay [3], in assay [5], in assay [6], in [7] and in [8] was inactive. For the same compound, the outcome in [10], in assay [11], in assay [12], in assay [13], in assay [14] and in [16] was inactive. For the same compound, in [17], the result was inactive. Besides, the IC50 in assay [2], in [4] and in assay [9] was above 10 µg/mL throughout.

On to `C=C(C)[C@@H]1CC[C@]2(C)CC[C@]3(C)[C@@H](CC[C@@H]4[C@@]5(C)[C@@H](O)C[C@@H](O)C(C)(C)[C@@H]5CC[C@]43C)[C@@H]12`, for which the result in assay [1], in [3], in assay [5], in [6], in [7] and in assay [8] was inactive. For the same compound, the outcome in assay [10], in [11], in assay [12], in assay [13], in assay [14] and in [15] was inactive. Also, the result in assay [16] and in [17] was inactive. In addition, the IC50 in assay [2], in assay [4] and in assay [9] was above 10 µg/mL each time.

With `C=C(C)[C@@H]1CC[C@]2(CO)CC[C@]3(C)[C@H](CC[C@@H]4[C@@]5(C)C=CC(=O)C(C)(C)[C@@H]5CC[C@]43C)[C@@H]12`, the result in assay [1], in assay [3], in assay [5], in [6], in assay [7] and in assay [8] was inactive. In addition, the outcome in assay [10], in [11], in [12], in [13], in assay [14] and in assay [16] was inactive. Besides, the outcome in assay [17] was inactive. Also, the 50% inhibitory concentration (IC50) in [2], in assay [4] and in assay [9] was above 10 µg/mL each time.
